CHOP inh – inhibitors of CHOP induction in ER stress response; CHO-K1 CHOP-promoter luciferase, tunicamycin-induced, 15-18 h; inhibition, % at 10 µM; 220,000 tested, 3.8% active;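 active = compounds that reduced the stress-induced luciferase reporter signal by more than about 70% of percent inhibition, limit read from the data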
Arbovirus inh – blocks arbovirus infection. AID 1251. inhibition, % at 10 µM. 200,000 tested, 0.37% active. arbovirus infection cell-based antiviral screen; in the data active = inhibition above about 30%
Wee1 degr inh – inhibitors of human Wee1 degradation; P30291; HeLa Luc-Wee1K328M stability, luciferase luminescence; 100% = proteasome inhibitor MG132 effect; 220,000 tested, 1.2% active; reporter increase, % at 5 µM; AID 1321;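 active = activation above the mean of all tested compounds plus 3 SD, set per screening run, cut at about 8.8% in these data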;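 also: cells exposed to compound for 20 h before luminescence read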
Target sequence (P30291 whole entry K328M): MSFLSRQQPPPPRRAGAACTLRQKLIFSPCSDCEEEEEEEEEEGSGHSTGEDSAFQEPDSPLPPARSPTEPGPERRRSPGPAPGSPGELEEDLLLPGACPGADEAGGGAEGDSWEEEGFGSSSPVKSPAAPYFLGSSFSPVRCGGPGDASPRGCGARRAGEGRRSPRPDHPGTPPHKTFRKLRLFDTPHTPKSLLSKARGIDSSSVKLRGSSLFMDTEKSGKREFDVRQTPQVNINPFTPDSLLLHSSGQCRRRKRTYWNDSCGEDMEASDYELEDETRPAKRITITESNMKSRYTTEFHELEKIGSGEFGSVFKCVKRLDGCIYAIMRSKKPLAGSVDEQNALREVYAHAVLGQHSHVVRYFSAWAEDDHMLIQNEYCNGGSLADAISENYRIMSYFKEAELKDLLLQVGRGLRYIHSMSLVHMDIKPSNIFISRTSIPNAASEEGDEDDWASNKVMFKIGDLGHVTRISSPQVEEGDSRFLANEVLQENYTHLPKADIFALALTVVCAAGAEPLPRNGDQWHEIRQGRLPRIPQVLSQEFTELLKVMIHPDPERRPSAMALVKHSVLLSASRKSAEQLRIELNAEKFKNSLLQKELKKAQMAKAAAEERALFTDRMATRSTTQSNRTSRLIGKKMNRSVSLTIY
L major viab – Leishmania major promastigote growth inhibition; Leishmania major promastigotes, resazurin fluorescence viability; inhibition, % at 10 µM; 200,000 tested, 9% active; AID 1063;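 also: promastigotes grown with compound for 44 hours at 28 °C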
PKD1 kinase inh – inhibitors of human PKD1 kinase | Q15139 | PKD1 kinase fluorescence polarization assay | inhibition, % (test concentration not listed) | 200,000 tested, 0.056% active | AID 797
Rad51 HR inh – blocks human Rad51 in homologous recombination; Q06609; hRad51 DNA strand exchange, fluorescence dequenching; inhibition, % at 10 µM; 200,000 tested, 0.085% active; AID 1385;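 active = inhibition above 40% at the single screening dose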
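System: hRad51 filaments on single-stranded DNA; reagent: Fluorescein- and BHQ1-tagged 47-mer duplex; compound dosing: one concentration, 10 µM final; timing: filaments 15 min 37 °C, then compound 30 min; measured by: fluorescein emission 520 nm, excitation 485 nm; benchmarks: per-plate controls and blanks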
Of the large screens only hits and unclear results are named; the others gave an inactive call. Rows were chosen to be rich in hits. Some 12% of all compounds tested hit in one or more screens of this group. Rule as the data show it, unless noted: active = inhibition above about 50%; inactive = the rest.

O=C1C2C3C=CC(C4CC34)C2C(=O)N1Cc1ccccc1 (stereo unspecified)	none
Oc1ccc(N=Nc2ccc3c(c2)OCO3)c2ccccc12	CHOP inh 101 (no result: Arbovirus inh, L major viab, PKD1 kinase inh)
CCOc1cc(/C=N/NC(=O)COc2ccccc2C)ccc1OC(=O)c1cccs1	CHOP inh 76
O=C(c1ccc(NC(=S)NCc2ccco2)cc1)N1CCCCC1	none
Oc1ccccc1N=Nc1nc(-c2ccccc2)c(-c2ccccc2)[nH]1	L major viab 100
CSc1cccc(NC(=O)Nc2ccccc2C(N)=O)c1	none (no result: Arbovirus inh, L major viab, PKD1 kinase inh)
Nc1[nH]n2c(=O)cc(-c3ccccc3)nc2c1N=Nc1ccccc1	L major viab 98
Cc1cc(C)n(C(=O)/C(C#N)=N/Nc2cc(Cl)cc(Cl)c2)n1	none
Cc1ccc(-c2cn(-c3ccc(SC(F)F)cc3)c3[n+]2CCC3)cc1	L major viab 99 (no result: Rad51 HR inh)
CC1(C)CC(NC(=O)c2sc3cc(Cl)ccc3c2Cl)CC(C)(C)N1	L major viab 101
COC(=O)Nc1ccc(S(=O)(=O)N2CCCCC2C(=O)O)cc1 (stereo unspecified)	none
N#CC1=C(N)NC(SCc2ccccc2)=C(C#N)C12CCCC2	none (no result: Rad51 HR inh)
Cn1nc([N+](=O)[O-])nc1N1CCOCC1	none (no result: Rad51 HR inh)
CC(C)C1C(C#N)=C(N)Oc2n[nH]c(-c3ccccc3)c21 (stereo unspecified)	none
CC1CCc2sc(C(=O)N/N=C/c3ccc(O)cc3)cc2C1 (stereo unspecified)	none (no result: Arbovirus inh, L major viab, PKD1 kinase inh)
CC(C)C(=O)Nc1ccc(S(=O)(=O)Nc2ccccn2)cc1	none
CC(C)NC[C@H](O)COc1cccc2ccccc12	none (no result: Arbovirus inh, Wee1 degr inh, L major viab, PKD1 kinase inh)
CCC(C)NC(=O)c1ccccc1-c1nc2ccccc2[nH]1 (stereo unspecified)	none
CCN(CC)CCN1C(=O)C(O)=C(C(=O)c2cc3cccc(OC)c3o2)C1c1ccc(F)cc1 (stereo unspecified)	none (no result: Arbovirus inh, L major viab, PKD1 kinase inh)
Cc1nc(NCCCn2ccnc2)c2ccccc2n1	none
CC/C(=N\NC(=O)c1ccncc1)C12CC3CC(CC(C3)C1)C2	L major viab 89
N=S(=O)(O)Cc1noc2ccccc12	none (no result: Arbovirus inh, Wee1 degr inh, L major viab, PKD1 kinase inh, Rad51 HR inh)
CC(=O)Nc1ccccc1OC(C)C(=O)N1CC(C)CC(C)C1 (stereo unspecified)	none (no result: Arbovirus inh, L major viab, PKD1 kinase inh)
O=C1CCCc2cc3c(cc21)CC1(C3)Cc2cc3c(cc2C1)C(=O)CCC3	none (no result: Arbovirus inh, L major viab, PKD1 kinase inh)
Cc1cc(C(C)(C)C)ccc1OCCn1ccnc1	L major viab 61.8
O=C(COC(=O)c1ccccc1Nc1ccc(SC(F)F)cc1)NC1CC1	L major viab 61
CC12CCC(C(=O)N(c3ccccc3Cl)C1=O)C2(C)C (stereo unspecified)	none
CCCOc1ccc(N2CC(C(=O)Nc3ccc(N4CCOCC4)cc3)CC2=O)cc1 (stereo unspecified)	none
CCCC(C)C(=O)Nc1nc(C)c(-c2csc(Nc3cc(OC)ccc3OC)n2)s1 (stereo unspecified)	L major viab 84
N#Cc1cnn(-c2cccc(Cl)c2)c1-n1cccc1	none (no result: Arbovirus inh, L major viab, PKD1 kinase inh)
CC1CCc2sc(C(=O)OC(C)C(=O)Nc3ncc(Cl)cc3Cl)cc2C1 (stereo unspecified)	CHOP inh 90, Wee1 degr inh 10
O=C(NCc1ccccc1)C(c1ccc(O)cc1)N(C(=O)Cn1nnc(-c2cccs2)n1)c1ccc2c(c1)OCCO2 (stereo unspecified)	none
OCC1(Cc2ccc(Cl)cc2)CCN(Cc2ccccc2F)CC1	L major viab 57
O=C(CNc1cccc([N+](=O)[O-])c1)N/N=C/c1ccc([N+](=O)[O-])o1	L major viab 100.3
c1ccc(Nc2nc(-c3cccs3)cs2)nc1	Wee1 degr inh 9.8
Cc1c(NC(=O)C2CC(c3c(F)cccc3Cl)=NO2)c(=O)n(-c2ccccc2)n1C (stereo unspecified)	none
O=C(CNC(=O)c1ccc(S(=O)(=O)N2CCCC2)cc1)N/N=C/c1ccccc1Cl	L major viab 94
Cn1c(N2CCN(S(=O)(=O)c3ccc(Cl)cc3)CC2)nc2ccccc21	none
O=C(NCCCN1CCOCC1)c1cc2c(s1)CCCC2	L major viab 91.3
COc1ccc(CSc2nncn2C)cc1[N+](=O)[O-]	L major viab 52
O=C(Cc1cccc2ccccc12)Nc1ccc(-c2cc3ccccc3oc2=O)cc1	CHOP inh 81
Fc1cccc(Cc2noc(CN3CCOCC3)n2)c1	none (no result: Rad51 HR inh)
Cc1noc(C)c1CSc1nc2sc3c(c2c(=O)n1C)CCCC3	CHOP inh 76
CC(=O)c1cccc(NC(=O)N2C3CCC2CC(NC(=O)C2CC2)C3)c1 (stereo unspecified)	none
CCCCNC(=O)CCn1c(=O)c2ccccc2n(Cc2ccc(Cl)cc2)c1=O	CHOP inh 87.4, L major viab 56.8
CC1CC2=C(NC(=S)NC2c2cccc(F)c2)/C(=C/c2cccc(F)c2)C1 (stereo unspecified)	CHOP inh 86
COc1ccc(CNC(=O)c2csc(Cc3ccc(OC)cc3)n2)cc1	none
CCCN(CCC)CC(O)Cn1cc(/C=C/C(=O)c2ccccc2)c2ccccc21 (stereo unspecified)	L major viab 69
COCCCNCCOc1ccc(C)cc1[N+](=O)[O-]	L major viab 90
Nc1ccc(Nc2nc(-c3cccs3)cs2)cc1	none
C=CCNC(=S)Nc1ccc(C)cc1[N+](=O)[O-]	Wee1 degr inh 9.1 (no result: Rad51 HR inh)
CC(C)(C)c1ccc(/C=C/C(=O)NC2=NCCS2)cc1	CHOP inh 81.8
O=C(NCC(c1cccnc1)N1CCOCC1)c1cccs1 (stereo unspecified)	none
CC1=C(C(=O)OCC2CCCO2)C(c2ccc(Cl)c(Cl)c2)NC(=O)N1 (stereo unspecified)	none
COc1ccc(CC2(CO)CCN(Cc3cc4ccccc4o3)CC2)cc1	L major viab 79
COc1ccc(CC(=O)NCc2ccco2)cc1OC	none
CC1CCN(c2ccccc2NC(=O)c2ccc(F)cc2)CC1	Wee1 degr inh 9.5
COc1ccc(N(CC(=O)NCc2ccco2)S(=O)(=O)c2ccc(C)cc2)cc1	none (no result: Rad51 HR inh)
CCOC(=O)CN(C(=O)CSc1nnc2c(n1)[nH]c1ccc(OC)cc12)c1ccc(F)cc1	L major viab 90
COc1ccc(-c2[nH]c(-c3ccc(C(=O)O)cc3)nc2-c2ccccc2)cc1	none
CCOc1ccc(C(=O)Nc2cccc(C(C)=O)c2)cc1[N+](=O)[O-]	none
Cc1cc(OCCCn2cnc3ccccc3c2=O)ccc1[N+](=O)[O-]	L major viab 59
Nc1nccc(-c2cc(-c3ccc(Cl)cc3Cl)no2)n1	Wee1 degr inh 10 (no result: Arbovirus inh, L major viab, PKD1 kinase inh)
COc1ccc(N(CCC(=O)O)S(=O)(=O)c2ccc(C)cc2C)cc1	none
CCn1c(SCC(=O)Nc2nc3ccc(OC)cc3s2)nc2c1c(=O)n(C)c(=O)n2C	CHOP inh 84
CCN(CC)S(=O)(=O)c1cc([N+](=O)[O-])ccc1NNC(=O)Nc1ccccc1OC	L major viab 79.9
CCOC(=O)c1c(C)[nH]c(C(=O)CSc2nccc(C)n2)c1C	L major viab 75.3
c1ccc(SCCOCCN2CCc3ccccc3C2)cc1	L major viab 90
C=CCn1c(C)csc1=Nc1ccc(C(=O)O)cc1	none
